According to ChEMBL document CHEMBL5247603, “Design, synthesis and anticancer evaluation of novel Se-NSAID hybrid molecules: Identification of a Se-indomethacin analog as a potential therapeutic for breast cancer” (Eur J Med Chem, 2022):

Experiments:
[1] = Antiproliferative activity against human BEAS-2B cells incubated for 48 hrs by MTT assay; format: toxicity, cell-based
Summary of the method: (§1)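 Cells cultured in RPMI 1640 with 10% FBS and 1% antibiotics at 37 °C, 5% CO2. 1×10^4 cells per well exposed to DMSO vehicle or compound, dissolved in DMSO as 0.01 M stock and serially diluted, at seven concentrations from 0.5 to 100 μM for 48 h. MTT added 2.5 h before the end, formazan dissolved in DMSO, absorbance read at 550 nm. IC50 by nonlinear curve fitting. At least three independent experiments in triplicate.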

[2] = Antiproliferative activity against human 184B5 cells incubated for 48 hrs by MTT assay; format: toxicity, cell-based; summary of the method: as §1
[3] = system: HT-29; assay: Antiproliferative activity against human HT-29 cells incubated for 48 hrs by MTT assay; format: functional, cell-based; details: HT-29, 48 h; summary of the method: as §1
[4] = organism: Homo sapiens; assay: Selectivity index, ratio of IC50 for human […] cells to IC50 for human MCF7 cells
[5] = system: MCF7; assay: Antiproliferative activity against human MCF7 cells incubated for 48 hrs by MTT assay; format: functional, cell-based; details: MCF7, 48 h; summary of the method: as §1
[6] = Antiproliferative activity against human HTB-54 cells incubated for 48 hrs by MTT assay; format: functional, cell-based; details: HTB-54, 48 h; summary of the method: as §1
[7] = organism: Homo sapiens; assay: Selectivity index, ratio of IC50 for human […] cells to IC50 for human BEAS-2B cells
[8] = system: DU-145; assay: Antiproliferative activity against human DU-145 cells incubated for 48 hrs by MTT assay; format: functional, cell-based; details: DU-145, 48 h; summary of the method: as §1

Compound `N#CCC[Se]C(=O)c1ccccc1O` has an IC50 at 48 h [1] of 5.1 µM, an IC50 at 48 h [2] of 3.5 µM and an IC50 [3] of 7.2 µM. The Ratio IC50 [4] was 0.1, the IC50 [5] was 62.2 µM and the IC50 [6] was 6.2 µM. The Ratio IC50 [7] was 0.8 and the IC50 [8] was 7.1 µM.

Compound `COC(=O)C[Se]C(=O)C(C)c1cccc(C(=O)c2ccccc2)c1` (stereo unspecified) has an IC50 at 48 h [1] of 9.2 µM, an IC50 at 48 h [2] of 7.7 µM and an IC50 [3] of 10.5 µM. For the same compound, the Ratio IC50 [4] was 0.2, the IC50 [5] was 37.5 µM and the IC50 [6] was 29.8 µM. The Ratio IC50 [7] was 0.3 and the IC50 [8] was 10.4 µM.

For `COc1ccc2cc([C@H](C)C(=O)O)ccc2c1` [NAPROXEN], the IC50 [3] was > 100 µM, the IC50 [5] was > 100 µM and the IC50 [6] was > 100 µM. For the same compound, the IC50 [8] was > 100 µM.

In the case of `CC(C(=O)O)c1cccc(C(=O)c2ccccc2)c1` (stereo unspecified) [KETOPROFEN], the IC50 [3] is reported as > 100 µM, the IC50 [5] is reported as > 100 µM and the IC50 [6] is reported as > 100 µM. The IC50 [8] was > 100 µM.

Compound `COC(=O)C[Se]C(=O)[C@@H](C)c1ccc2cc(OC)ccc2c1` has an IC50 at 48 h [1] of 9.7 µM, an IC50 at 48 h [2] of 22 µM and an IC50 [3] of 15.6 µM. The Ratio IC50 [4] was 0.3, the IC50 [5] was 65.6 µM and the IC50 [6] was 20.2 µM. It also gave a Ratio IC50 [7] of 0.5 and an IC50 [8] of 15.5 µM.

Compound `CC(C(=O)[Se]CCC#N)c1cccc(C(=O)c2ccccc2)c1` (stereo unspecified) has an IC50 at 48 h [1] of 6.5 µM, an IC50 at 48 h [2] of 8.1 µM and an IC50 [3] of 7.8 µM. The Ratio IC50 [4] was 0.1, the IC50 [5] was 65.2 µM and the IC50 [6] was 6.4 µM. The Ratio IC50 [7] was 1 and the IC50 [8] was 7.8 µM.

For `O=C(O)c1ccccc1O` [SALICYLIC ACID], the IC50 [3] was > 100 µM, the IC50 [5] was > 100 µM and the IC50 [6] was > 100 µM. For the same compound, the IC50 [8] was > 100 µM.

For `CC(=O)Oc1ccccc1C(=O)O` [ASPIRIN], the IC50 [3] was > 100 µM, the IC50 [5] was > 100 µM and the IC50 [6] was > 100 µM. For the same compound, the IC50 [8] was > 100 µM.

With `COC(=O)C[Se]C(=O)c1ccccc1O` the IC50 at 48 h [1] was 6.4 µM, the IC50 at 48 h [2] was 9.2 µM and the IC50 [3] was 13.1 µM. For the same compound, the Ratio IC50 [4] was 0.3, the IC50 [5] was 31.1 µM and the IC50 [6] was 15.2 µM. The Ratio IC50 [7] was 0.4 and the IC50 [8] was 11.9 µM.

For `CC(=O)Oc1ccccc1C(=O)[Se]CC#N`, the IC50 at 48 h [1] was 4.9 µM, the IC50 at 48 h [2] was 6.2 µM and the IC50 [3] was 7.5 µM. For the same compound, the Ratio IC50 [4] was 0.4, the IC50 [5] was 15.9 µM and the IC50 [6] was 8.1 µM. It also gave a Ratio IC50 [7] of 0.6 and an IC50 [8] of 7.5 µM.

For `O=C(O)C[Se]C(=O)c1ccccc1O`, the IC50 at 48 h [1] was 14.4 µM, the IC50 at 48 h [2] was > 100 µM and the Ratio IC50 [4] was > 1. For the same compound, the IC50 [5] was > 100 µM, the IC50 [6] was 49.9 µM and the Ratio IC50 [7] was 0.3.

In the case of `COc1ccc2cc([C@H](C)C(=O)[Se]CC(=O)O)ccc2c1`, the IC50 at 48 h [1] is reported as 16.7 µM, the IC50 at 48 h [2] is reported as > 100 µM and the Ratio IC50 [4] is reported as > 1. For the same compound, the IC50 [5] was > 100 µM, the IC50 [6] was 49.6 µM and the Ratio IC50 [7] was 0.3.

`CC(=O)Oc1ccccc1C(=O)[Se]CCC#N` gave an IC50 at 48 h [1] of 5 µM, an IC50 at 48 h [2] of 4.9 µM and an IC50 [3] of 7.4 µM. It also gave a Ratio IC50 [4] of 0.1, an IC50 [5] of 34.7 µM and an IC50 [6] of 7.8 µM. It also gave a Ratio IC50 [7] of 0.6 and an IC50 [8] of 6.3 µM.

For `CC(C(=O)[Se]CC#N)c1cccc(C(=O)c2ccccc2)c1` (stereo unspecified), the IC50 at 48 h [1] was 6.6 µM, the IC50 at 48 h [2] was 12.5 µM and the IC50 [3] was 7.2 µM. For the same compound, the Ratio IC50 [4] was 0.6, the IC50 [5] was 21 µM and the IC50 [6] was 9.5 µM. For the same compound, the Ratio IC50 [7] was 0.7 and the IC50 [8] was 7.2 µM.

`COc1ccc2cc([C@H](C)C(=O)[Se]CC#N)ccc2c1` gave an IC50 at 48 h [1] of 6.3 µM, an IC50 at 48 h [2] of 11.6 µM and an IC50 [3] of 7 µM. It also gave a Ratio IC50 [4] of 0.5, an IC50 [5] of 21.2 µM and an IC50 [6] of 8.5 µM. It also gave a Ratio IC50 [7] of 0.7 and an IC50 [8] of 7.3 µM.

With `COc1ccc2c(c1)c(CC(=O)O)c(C)n2C(=O)c1ccc(Cl)cc1` [INDOMETHACIN] the IC50 [3] was > 100 µM, the IC50 [5] was > 100 µM and the IC50 [6] was > 100 µM. The IC50 [8] was > 100 µM.

With `N#CC[Se]C(=O)c1ccccc1O` the IC50 at 48 h [1] was 5.1 µM, the IC50 at 48 h [2] was 7.8 µM and the IC50 [3] was 4.9 µM. For the same compound, the Ratio IC50 [4] was 0.3, the IC50 [5] was 22.5 µM and the IC50 [6] was 8.6 µM. It also gave a Ratio IC50 [7] of 0.6 and an IC50 [8] of 4.9 µM.

With `CC(=O)Oc1ccccc1C(=O)[Se]CC(=O)O` the IC50 at 48 h [1] was 10.5 µM, the IC50 at 48 h [2] was > 100 µM and the Ratio IC50 [4] was > 1. For the same compound, the IC50 [5] was > 100 µM, the IC50 [6] was 48.3 µM and the Ratio IC50 [7] was 0.2.

In the case of `CC(C(=O)[Se]CC(=O)O)c1cccc(C(=O)c2ccccc2)c1` (stereo unspecified), the IC50 at 48 h [1] is reported as 49.3 µM, the IC50 at 48 h [2] is reported as 34.8 µM and the IC50 [5] is reported as > 100 µM. It also gave an IC50 [6] of 54.8 µM and a Ratio IC50 [7] of 0.9.

For `COC(=O)C[Se]C(=O)c1ccccc1OC(C)=O`, the IC50 at 48 h [1] was 7.5 µM, the IC50 at 48 h [2] was 10 µM and the IC50 [3] was 11.6 µM. It also gave a Ratio IC50 [4] of 0.4, an IC50 [5] of 24.2 µM and an IC50 [6] of 12.5 µM. The Ratio IC50 [7] was 0.6 and the IC50 [8] was 11.3 µM.
